For 54 sequences, Tm and folding enthalpy results are on record in the array DNA melting data of Ke et al. (doi:10.1101/2024.01.08.574731).

A short description of data set [1]: melting temperature; fluorescence melt of hairpins on a sequencing array, two-state fit, raised by 9.35 °C to match UV melts. The conditions noted are these: sodium 0.088 M. The essentials:
(§1)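 Library hairpins on a sequenced MiSeq flow cell carried annealed Cy3 and quencher oligos, and their Cy3 fluorescence was imaged in 50 mM Na-HEPES pH 8.0 with 25 mM NaCl, in 2.5 °C steps up to 60 °C. Signals were normalised to Cy3 before quenching and to control constructs. Melting temperature and folding enthalpy were obtained from bootstrapped two-state fits, combined by inverse-variance weighting across four replicates, and the fitted temperatures were then raised by 9.35 °C to match UV melts.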

A short description of data set [2]: folding enthalpy; higher = less favourable; fluorescence melt of hairpins on a sequencing array, two-state fit. The note with it: sodium 0.088 M. The essentials: as §1

Take GCCCGTCGAAAGACCGGC (((.(((....))).))): the Tm in data set [1] is 52.6 °C. The folding enthalpy in data set [2] is -38.4 kcal/mol.

In the case of GCAAGCGAAAGCTCTTGC ((((((....)))..))), the Tm in data set [1] stood at 43.6 °C. Also, in data set [2], the folding enthalpy is -16.1 kcal/mol.

Take GCCCCGGCGAAAGCCGGC (((..(((....)))))): the Tm in data set [1] was determined as 39.8 °C. In addition, the folding enthalpy in data set [2] was -2.7 kcal/mol.

With GGGCTACGAAAGTAACCC (((.(((....))).))), the Tm in data set [1] amounted to 52 °C. The folding enthalpy in data set [2] is -36.6 kcal/mol.

For the sequence GCGAAGACGAAAGTCCGC (((..(((....)))))), the Tm in data set [1] is 52.4 °C. The folding enthalpy in data set [2] is -31.9 kcal/mol.

In the case of GGACTCGAAAGAGAGTCC ((((((....)))..))), the Tm in data set [1] is 54.5 °C. Further, the folding enthalpy in data set [2] was -40.5 kcal/mol.

Regarding GCGACCATTCGC ((((....)))), in data set [1], the Tm came out at 47.4 °C. In data set [2], the folding enthalpy is -24.4 kcal/mol.

For GTGCCCCGAAAGGGTCAC (((.(((....))).))), in data set [1], the Tm turned out to be 57.7 °C. Also, in data set [2], the folding enthalpy is -34.6 kcal/mol.

For the sequence GCCGGGCGAAAGCCACGC ((..(((....)))..)), in data set [1], the Tm worked out at 50 °C. In addition, in data set [2], the folding enthalpy is -12.7 kcal/mol.

Consider GATCATCGGTATGATC ((((((....)))))), for which the Tm in data set [1] amounted to 46.5 °C. Moreover, in data set [2], the folding enthalpy is -34.2 kcal/mol.

For GCAACCGGAAACGGCTGC (((.(((....))).))), the Tm in data set [1] was 53 °C. Besides, in data set [2], the folding enthalpy was -40.9 kcal/mol.

For GCTTACGAAAGTACCAGC ((((((....)))..))), the Tm in data set [1] came to 27.9 °C. For the same sequence, the folding enthalpy in data set [2] is -13.2 kcal/mol.

In the case of GCTTGGCGAAAGCCGGGC ((..(((....)))..)), the Tm in data set [1] stood at 59.2 °C. Besides, the folding enthalpy in data set [2] is -20.6 kcal/mol.

Regarding GTTGGCCCGAAAGGGAAC (((..(((....)))))), the Tm in data set [1] stood at 45.3 °C. The folding enthalpy in data set [2] was -18.8 kcal/mol.

Take GGCAGTGCGAAAGCAGCC (((..(((....)))))): the Tm in data set [1] amounted to 53 °C. Further, the folding enthalpy in data set [2] is -19.7 kcal/mol.

On to GCATAGCGAAAGCCTTGC (((..((....))..))), for which, in data set [1], the Tm came to 36.9 °C. Further, the folding enthalpy in data set [2] was -13.9 kcal/mol.

For the sequence GCAGCGCGAAAGCATTGC (((..((....))..))), the Tm in data set [1] turned out to be 40.9 °C. For the same sequence, the folding enthalpy in data set [2] was -14 kcal/mol.

For the sequence GCAGGGCGAAAGCGCAGC ((.(.((....)).).)), the Tm in data set [1] worked out at 54.8 °C. For the same sequence, the folding enthalpy in data set [2] is -11.9 kcal/mol.

On to GCTGTCGAAAGACTTAGC ((((((....)))..))), for which, in data set [1], the Tm amounted to 43 °C. In addition, in data set [2], the folding enthalpy is -19.9 kcal/mol.

Turning to GATCTCTTTAGAGATC ((((((....)))))), the Tm in data set [1] worked out at 61.8 °C. Also, in data set [2], the folding enthalpy was -44.9 kcal/mol.

On to GATCATAGTCATGATC ((((((....)))))), for which the Tm in data set [1] stood at 47.2 °C. Also, the folding enthalpy in data set [2] was -32.9 kcal/mol.

As to GTGTCGGGAAACCGACGC (.(((((....))))).), the Tm in data set [1] was 60.5 °C. In addition, the folding enthalpy in data set [2] is -19.8 kcal/mol.

As to GATGTAGGAAACTGCATC ((((.((....)).)))), the Tm in data set [1] was 45 °C. The folding enthalpy in data set [2] was -34.6 kcal/mol.

For the sequence GATCGCCCGCGCGATC ((((((....)))))), the Tm in data set [1] was found to be 66.3 °C. The folding enthalpy in data set [2] is -30.6 kcal/mol.

GTCTCGCCGAAAGGCGAC (((..(((....)))))): in data set [1], the Tm was found to be 39.5 °C. The folding enthalpy in data set [2] was -6.03 kcal/mol.

With GTGCGCGAAAGCGTGCAC ((((((....)))..))), the Tm in data set [1] turned out to be 59.3 °C. Besides, the folding enthalpy in data set [2] was -17.3 kcal/mol.

Take GGCGTGCCGAAAGGCGCC (((..(((....)))))): in data set [1], the Tm is 59.8 °C. Moreover, the folding enthalpy in data set [2] is -11.5 kcal/mol.

Take GATCCTGTGAGGATC ((((((...)))))): the Tm in data set [1] was 53.3 °C. Moreover, the folding enthalpy in data set [2] is -32.3 kcal/mol.

For GGCCTCGGAAACGAAGCC (((.(((....))).))), the Tm in data set [1] came out at 47.8 °C. For the same sequence, in data set [2], the folding enthalpy was -30.8 kcal/mol.

Turning to GTTGTGGGAAACTACAGC (.(((.(....).))).), the Tm in data set [1] was 32 °C. Also, in data set [2], the folding enthalpy was -16.8 kcal/mol.

In the case of GGTAAGGAAACTTACC ((((((....)))))), in data set [1], the Tm came out at 50.3 °C. Also, the folding enthalpy in data set [2] was -32.2 kcal/mol.

On to GCTAGGCGAAAGCGGAGC (((..((....))..))), for which the Tm in data set [1] amounted to 42.4 °C. Moreover, in data set [2], the folding enthalpy is -20.1 kcal/mol.

Regarding GGTAAGGGAAACCTTACC (((((((....))))))), the Tm in data set [1] was 57.5 °C. In addition, in data set [2], the folding enthalpy is -46.1 kcal/mol.

On to GCATGCGAAAGCAACTGC ((((((....)))..))), for which the Tm in data set [1] worked out at 40.2 °C. In addition, the folding enthalpy in data set [2] was -14.2 kcal/mol.

On to CGCCTCGGAAACGAAGCG (((.(((....))).))), for which, in data set [1], the Tm was 48.3 °C. Besides, the folding enthalpy in data set [2] was -25.9 kcal/mol.

In the case of GCCCGGCGAAAGCCATGC ((..(((....)))..)), in data set [1], the Tm is 28.8 °C. For the same sequence, the folding enthalpy in data set [2] was -8.55 kcal/mol.

Regarding GATGACGAAAGTCACATC ((((((....)))..))), in data set [1], the Tm is 29.2 °C. Further, the folding enthalpy in data set [2] was -8.72 kcal/mol.

Regarding GGCTCGGGAAACCGGGTC (.(.(((....))).).), the Tm in data set [1] is 46.9 °C. For the same sequence, the folding enthalpy in data set [2] is -28.2 kcal/mol.

For GCTACGCGAAAGCGATGC ((..(((....)))..)), in data set [1], the Tm stood at 50 °C. For the same sequence, the folding enthalpy in data set [2] is -18.3 kcal/mol.

For the sequence GATCATAGATATGATC ((((((....)))))), the Tm in data set [1] came to 47.3 °C. In addition, in data set [2], the folding enthalpy was -33.6 kcal/mol.

Consider GAATCGGGAAACCGATCC (.(((((....))))).), for which, in data set [1], the Tm amounted to 39 °C. The folding enthalpy in data set [2] was -15.6 kcal/mol.

In the case of GCTTAGGGAAACTTAAGC (((((.(....).))))), in data set [1], the Tm turned out to be 37.9 °C. The folding enthalpy in data set [2] was -30 kcal/mol.

In the case of GGACAGCGAAAGCTTTCC (((.(((....))).))), the Tm in data set [1] was found to be 48.3 °C. For the same sequence, in data set [2], the folding enthalpy is -29.6 kcal/mol.

For GACGGCGCGAAAGCGGTC (((..(((....)))))), in data set [1], the Tm was 48.2 °C. In addition, in data set [2], the folding enthalpy was -9.91 kcal/mol.

For the sequence GTAACCGAAAGGTGGTAC ((((((....)))..))), in data set [1], the Tm turned out to be 33.8 °C. For the same sequence, in data set [2], the folding enthalpy is -12.3 kcal/mol.

Take CACTAGAAATAGTG (((((....))))): in data set [1], the Tm came to 37.2 °C. Besides, the folding enthalpy in data set [2] is -16.9 kcal/mol.

For GATCGTTTTCACGATC ((((((....)))))), the Tm in data set [1] is 55.4 °C. The folding enthalpy in data set [2] is -45.2 kcal/mol.

With GATCCTGCGTAGGATC ((((((....)))))), the Tm in data set [1] stood at 51.4 °C. The folding enthalpy in data set [2] was -44.2 kcal/mol.

As to GAGGGTGGAAACGCCTTC ((.((.(....).)).)), the Tm in data set [1] came to 34.1 °C. Besides, the folding enthalpy in data set [2] was -25.7 kcal/mol.

Turning to GCGGATCCCGC ((((...)))), the Tm in data set [1] was determined as 53.6 °C. Further, in data set [2], the folding enthalpy is -23.4 kcal/mol.

Turning to GACAACGAAAGTTGGGTC ((((((....)))..))), the Tm in data set [1] stood at 49.8 °C. In addition, the folding enthalpy in data set [2] was -15.7 kcal/mol.

On to GCACGCGAAAGCGAGTGC ((((((....)))..))), for which the Tm in data set [1] came out at 59.5 °C. Moreover, in data set [2], the folding enthalpy is -21.1 kcal/mol.

In the case of GCGGAACGCCGC ((((....)))), the Tm in data set [1] worked out at 58.4 °C. For the same sequence, the folding enthalpy in data set [2] was -9.84 kcal/mol.

Consider GCGTACAGACGC ((((....)))), for which the Tm in data set [1] stood at 51 °C. Also, the folding enthalpy in data set [2] was -22.5 kcal/mol.
